Assay results taken from ChEMBL document CHEMBL3272244, “Synthesis and biological activity of two metabolites of 1-methyl-5-(1-methylethyl)-2-nitro-1 H-imidazole, an antiprotozoal agent” (J Med Chem, 1977).
In brackets after ≈: the same amount, converted by molar mass.

Legend:
[1] = system: Staphylococcus aureus; assay: Antibacterial activity against Staphylococcus aureus Tour assessed as growth inhibition; format: functional
[2] = system: Clostridium perfringens; assay: Antibacterial activity against Clostridium perfringens ISS 30453 assessed as growth inhibition; format: functional
[3] = system: Escherichia coli; assay: Antibacterial activity against Escherichia coli SKF 12140 assessed as growth inhibition; format: functional
[4] = system: Trichomonas vaginalis; assay: Antiprotozoal activity against Trichomonas vaginalis assessed as static effect; format: functional
[5] = system: Trichomonas vaginalis; assay: Antiprotozoal activity against Trichomonas vaginalis assessed as cidal effect; format: functional
[6] = system: Trichomonas vaginalis; assay: Antiprotozoal activity against Trichomonas vaginalis infected in po dosed mouse; format: functional
[7] = system: Trichomonas vaginalis; assay: Ratio of compound ED50 to metronidazole ED50 for Trichomonas vaginalis infected in po dosed mouse; format: functional
[8] = Acute toxicity in po dosed mouse; format: organism-based; settings: in vivo
How it was run: (§1)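 Mice dosed with the agent. LD50 values were computed by the Litchfield and Wilcoxon method.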

[9] = Acute toxicity in ip dosed mouse; format: organism-based; settings: in vivo; how it was run: as §1

Row | SMILES | MIC [1] [µg/mL] | MIC [2] [µg/mL] | MIC [3] [µg/mL] | MIC [4] [µg/mL] | MIC [5] [µg/mL] | ED50 [6] [mg/kg] | Ratio ED50 [7] | LD50 [8] [mg/kg] | LD50 [9] [mg/kg]
1 | CC(C)c1cnc([N+](=O)[O-])n1C | > 300 | 5 (≈ 29.6 µM) | > 300 | 5 (≈ 29.6 µM) | 20 (≈ 118 µM) | 2.03 | 0.17 |  | 
2 | Cn1c(C(C)(C)O)cnc1[N+](=O)[O-] | 100 (≈ 540 µM) | 25 (≈ 135 µM) | 100 (≈ 540 µM) | 6.2 (≈ 33.5 µM) | 25 (≈ 135 µM) | 2.5 | 0.21 | 698 | 475
3 | COC(C)(C)c1cnc([N+](=O)[O-])n1C | 100 (≈ 502 µM) | 100 (≈ 502 µM) | > 100 | 6.2 (≈ 31.1 µM) | 50 (≈ 251 µM) |  | 0.19 |  | 225
4 | C=C(C)c1cnc([N+](=O)[O-])n1C | > 100 | 3.1 (≈ 18.5 µM) | > 100 | 2 (≈ 12 µM) | 10 (≈ 59.8 µM) | 32.5 | 3.25 | 350 | 
5 | Cn1c(C(C)(O)CO)cnc1[N+](=O)[O-] (stereo unspecified) | > 100 | 5 (≈ 24.9 µM) | > 100 | 10 (≈ 49.7 µM) | 20 (≈ 99.4 µM) | > 80 | >8 | > 1000 | 
6 | Cc1ncc([N+](=O)[O-])n1CCO [METRONIDAZOLE] | > 300 | 0.5 (≈ 2.92 µM) | > 300 | 0.5 (≈ 2.92 µM) | 5 (≈ 29.2 µM) | 11.5 | 1 |  | 
